Experiments:
Type in all cases: functional
CCRF-CEM [1] = assay: Growth inhibition of human CCRF-CEM cells assessed as cell growth at 1 uM incubated for 48 hrs by sulforhodamine B assay relative to control; settings: read-out: Activity
Outline: (§1)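 NCI Developmental Therapeutics Program NCI60 panel. Compounds that were active in the 10 µM one-dose screen went on to dose–response testing. Growth at each concentration is expressed relative to untreated control (100%). GI50 (concentration giving 50% of maximal inhibition of proliferation) and TGI (concentration giving total growth inhibition) were derived from the curves.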

SF-295 = assay: Growth inhibition of human SF-295 cells assessed as cell growth at 0.01 uM incubated for 48 hrs by sulforhodamine B assay relative to control; settings: read-out: Activity
UO-31 = assay: Growth inhibition of human UO-31 cells assessed as cell growth at 100 uM incubated for 48 hrs by sulforhodamine B assay relative to control; settings: read-out: Activity
SK-MEL-28 = assay: Growth inhibition of human SK-MEL-28 cells assessed as cell growth at 0.01 uM incubated for 48 hrs by sulforhodamine B assay relative to control; settings: read-out: Activity
UACC-62 = assay: Growth inhibition of human UACC-62 cells assessed as cell growth at 1 uM incubated for 48 hrs by sulforhodamine B assay relative to control; settings: read-out: Activity
NCI-H23 = assay: Growth inhibition of human NCI-H23 cells assessed as cell growth at 0.01 uM incubated for 48 hrs by sulforhodamine B assay relative to control; settings: read-out: Activity
SW-620 = assay: Growth inhibition of human SW-620 cells assessed as cell growth at 0.01 uM incubated for 48 hrs by sulforhodamine B assay relative to control; settings: read-out: Activity
PC-3 = assay: Growth inhibition of human PC-3 cells incubated for 48 hrs by sulforhodamine B assay; settings: for CC50: read-out: LC50 (the source's name)
Outline: (§2)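 NCI DTP 60-line human tumour panel. Dose-response curves were run only for ligands active in the initial 10 µM screen. GI50 (concentration giving 50% of maximal inhibition of proliferation) and TGI (concentration giving total growth inhibition) were derived from these curves.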

NCI/ADR-RES = assay: Growth inhibition of human NCI/ADR-RES cells assessed as cell growth at 1 uM incubated for 48 hrs by sulforhodamine B assay relative to control; settings: read-out: Activity
CCRF-CEM [2] = assay: Growth inhibition of human CCRF-CEM cells assessed as cell growth at 100 uM incubated for 48 hrs by sulforhodamine B assay relative to control; settings: read-out: Activity; outline: as §1
M14 = assay: Growth inhibition of human M14 cells incubated for 48 hrs by sulforhodamine B assay
Outline: (§3)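 NCI60 panel at the NCI Developmental Therapeutics Program. Only compounds active in the 10 µM screen went to dose-response testing. GI50, the concentration giving 50% of maximal inhibition of proliferation, and TGI, the concentration giving total growth inhibition, were derived from the dose-response curves.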

MDA-MB-468 = assay: Growth inhibition of human MDA-MB-468 cells assessed as cell growth at 1 uM incubated for 48 hrs by sulforhodamine B assay relative to control; settings: read-out: Activity
K562 [3] = assay: Growth inhibition of human K562 cells assessed as cell growth at 0.01 uM incubated for 48 hrs by sulforhodamine B assay relative to control; settings: read-out: Activity
A498 = assay: Growth inhibition of human A498 cells assessed as cell growth at 0.01 uM incubated for 48 hrs by sulforhodamine B assay relative to control; settings: read-out: Activity; outline: as §1
HOP-92 [4] = assay: Growth inhibition of human HOP-92 cells assessed as cell growth at 0.01 uM incubated for 48 hrs by sulforhodamine B assay relative to control; settings: read-out: Activity
SNB-19 = assay: Growth inhibition of human SNB-19 cells assessed as cell growth at 1 uM incubated for 48 hrs by sulforhodamine B assay relative to control; settings: read-out: Activity
HCC 2998 [5] = assay: Growth inhibition of human HCC 2998 cells incubated for 48 hrs by sulforhodamine B assay; settings: for CC50: read-out: LC50 (the source's name)
UACC-257 = assay: Growth inhibition of human UACC-257 cells assessed as cell growth at 0.01 uM incubated for 48 hrs by sulforhodamine B assay relative to control; settings: read-out: Activity
SN12C [6] = assay: Growth inhibition of human SN12C cells assessed as cell growth at 1 uM incubated for 48 hrs by sulforhodamine B assay relative to control; settings: read-out: Activity
SF-539 [7] = assay: Growth inhibition of human SF-539 cells incubated for 48 hrs by sulforhodamine B assay; settings: for CC50: read-out: LC50 (the source's name); outline: as §2
A549 = assay: Growth inhibition of human A549/ATCC cells assessed as cell growth at 100 uM incubated for 48 hrs by sulforhodamine B assay relative to control; settings: read-out: Activity; outline: as §1
OVCAR-8 = assay: Growth inhibition of human OVCAR-8 cells incubated for 48 hrs by sulforhodamine B assay; settings: for CC50: read-out: LC50 (the source's name); outline: as §2
T47D = assay: Growth inhibition of human T47D cells assessed as cell growth at 0.1 uM incubated for 48 hrs by sulforhodamine B assay relative to control; settings: read-out: Activity
Malme-3M = assay: Growth inhibition of human Malme-3M cells incubated for 48 hrs by sulforhodamine B assay; outline: as §3
SN12C [8] = assay: Growth inhibition of human SN12C cells incubated for 48 hrs by sulforhodamine B assay; settings: for CC50: read-out: LC50 (the source's name); outline: as §2
U-251 = assay: Growth inhibition of human U-251 cells assessed as cell growth at 0.01 uM incubated for 48 hrs by sulforhodamine B assay relative to control; settings: read-out: Activity
KM12 = assay: Growth inhibition of human KM12 cells assessed as cell growth at 0.01 uM incubated for 48 hrs by sulforhodamine B assay relative to control; settings: read-out: Activity
TK-10 = assay: Growth inhibition of human TK-10 cells assessed as cell growth at 1 uM incubated for 48 hrs by sulforhodamine B assay relative to control; settings: read-out: Activity
K562 [9] = assay: Growth inhibition of human K562 cells assessed as cell growth at 1 uM incubated for 48 hrs by sulforhodamine B assay relative to control; settings: read-out: Activity
SF-539 [10] = assay: Growth inhibition of human SF-539 cells assessed as cell growth at 0.01 uM incubated for 48 hrs by sulforhodamine B assay relative to control; settings: read-out: Activity
MCF7 = assay: Growth inhibition of human MCF7 cells incubated for 48 hrs by sulforhodamine B assay; settings: for CC50: read-out: LC50 (the source's name); outline: as §3
BT-549 = assay: Growth inhibition of human BT-549 cells assessed as cell growth at 0.01 uM incubated for 48 hrs by sulforhodamine B assay relative to control; settings: read-out: Activity
HOP-92 [11] = assay: Growth inhibition of human HOP-92 cells incubated for 48 hrs by sulforhodamine B assay; outline: as §3
HCC 2998 [12] = assay: Growth inhibition of human HCC 2998 cells assessed as cell growth at 100 uM incubated for 48 hrs by sulforhodamine B assay relative to control; settings: read-out: Activity; outline: as §1
OVCAR-3 = assay: Growth inhibition of human OVCAR-3 cells assessed as cell growth at 100 uM incubated for 48 hrs by sulforhodamine B assay relative to control; settings: read-out: Activity

Nc1c(C(=O)Nc2ccccc2)sc2nc3c(cc12)CN(Cc1ccccc1)CC3
growth at 1 µM (CCRF-CEM [1]): 92%
growth at 0.01 µM (SF-295): 96%
growth at 100 µM (UO-31): 32%
growth at 0.01 µM (SK-MEL-28): 100%
growth at 1 µM (UACC-62): 89%
growth at 0.01 µM (NCI-H23): 97%
growth at 0.01 µM (SW-620): 98%
GI50 (PC-3): 27.1 µM
TGI (PC-3): > 100 µM
CC50 (PC-3): > 100 µM
growth at 1 µM (NCI/ADR-RES): 98%
growth at 100 µM (CCRF-CEM [2]): 36%
GI50 (M14): 30.8 µM
LC50 (concentration killing 50% of cells) (M14): > 100 µM
TGI (M14): > 100 µM
growth at 1 µM (MDA-MB-468): 87%
growth at 0.01 µM (K562 [3]): 98%
growth at 0.01 µM (A498): 91%
growth at 0.01 µM (HOP-92 [4]): 92%
growth at 1 µM (SNB-19): 88%
GI50 (HCC 2998 [5]): 76.1 µM
TGI (HCC 2998 [5]): > 100 µM
CC50 (HCC 2998 [5]): > 100 µM
growth at 0.01 µM (UACC-257): 93%
growth at 1 µM (SN12C [6]): 87%
GI50 (SF-539 [7]): 2.78 µM
TGI (SF-539 [7]): > 100 µM
CC50 (SF-539 [7]): > 100 µM
growth at 100 µM (A549): 17%
GI50 (OVCAR-8): 16.8 µM
TGI (OVCAR-8): > 100 µM
CC50 (OVCAR-8): > 100 µM
growth at 0.1 µM (T47D): 79%
GI50 (Malme-3M): 3.8 µM
LC50 (Malme-3M): > 100 µM
TGI (Malme-3M): > 100 µM
GI50 (SN12C [8]): 65.7 µM
TGI (SN12C [8]): > 100 µM
CC50 (SN12C [8]): > 100 µM
growth at 0.01 µM (U-251): 98%
growth at 0.01 µM (KM12): 100%
growth at 1 µM (TK-10): 100%
growth at 1 µM (K562 [9]): 88%
growth at 0.01 µM (SF-539 [10]): 96%
GI50 (MCF7): 12.1 µM
TGI (MCF7): > 100 µM
CC50 (MCF7): > 100 µM
growth at 0.01 µM (BT-549): 97%
GI50 (HOP-92 [11]): 2.48 µM
LC50 (concentration killing 50% of the starting cells) (HOP-92 [11]): > 100 µM
TGI (HOP-92 [11]): 20.4 µM
growth at 100 µM (HCC 2998 [12]): 47%
growth at 100 µM (OVCAR-3): 20%

Cc1cc(C)c(NC(=O)c2sc3nc4c(cc3c2N)CN(Cc2ccccc2)CC4)c(C)c1
growth at 1 µM (CCRF-CEM [1]): 88%
growth at 0.01 µM (SF-295): 86%
growth at 100 µM (UO-31): -1%
growth at 0.01 µM (SK-MEL-28): 97%
growth at 1 µM (UACC-62): 69%
growth at 0.01 µM (NCI-H23): 102%
growth at 0.01 µM (SW-620): 95%
GI50 (PC-3): 3.13 µM
TGI (PC-3): > 100 µM
CC50 (PC-3): > 100 µM
growth at 1 µM (NCI/ADR-RES): 69%
growth at 100 µM (CCRF-CEM [2]): -3%
GI50 (M14): 2.89 µM
LC50 (concentration killing 50% of cells) (M14): > 100 µM
TGI (M14): 31.5 µM
growth at 1 µM (MDA-MB-468): 63%
growth at 0.01 µM (K562 [3]): 108%
growth at 0.01 µM (A498): 87%
growth at 0.01 µM (HOP-92 [4]): 85%
growth at 1 µM (SNB-19): 87%
GI50 (HCC 2998 [5]): 5.33 µM
TGI (HCC 2998 [5]): 38.4 µM
CC50 (HCC 2998 [5]): > 100 µM
growth at 0.01 µM (UACC-257): 94%
growth at 1 µM (SN12C [6]): 92%
GI50 (SF-539 [7]): 2.44 µM
TGI (SF-539 [7]): 7.79 µM
CC50 (SF-539 [7]): > 100 µM
growth at 100 µM (A549): 13%
GI50 (OVCAR-8): 4.72 µM
TGI (OVCAR-8): > 100 µM
CC50 (OVCAR-8): > 100 µM
growth at 0.1 µM (T47D): 93%
GI50 (Malme-3M): 3.44 µM
LC50 (Malme-3M): > 100 µM
TGI (Malme-3M): 42 µM
GI50 (SN12C [8]): 5.6 µM
TGI (SN12C [8]): > 100 µM
CC50 (SN12C [8]): > 100 µM
growth at 0.01 µM (U-251): 99%
growth at 0.01 µM (KM12): 98%
growth at 1 µM (TK-10): 95%
growth at 1 µM (K562 [9]): 47%
growth at 0.01 µM (SF-539 [10]): 91%
GI50 (MCF7): 1.61 µM
TGI (MCF7): 32.2 µM
CC50 (MCF7): > 100 µM
growth at 0.01 µM (BT-549): 87%
GI50 (HOP-92 [11]): 0.877 µM
LC50 (concentration killing 50% of the starting cells) (HOP-92 [11]): > 100 µM
TGI (HOP-92 [11]): 42.6 µM
growth at 100 µM (HCC 2998 [12]): -21%
growth at 100 µM (OVCAR-3): -47%
